Experimental data from ChEMBL document CHEMBL5154915 (J Med Chem, 2022).
Calls of active or inactive are those of the source. The calls are words filed in the database; no cut-off is given here.

Tests used:
[1] = Acute toxicity in po dosed Albino Swiss CD-1 mouse assessed as lethal dose after 24 hrs; format: organism-based; conditions: in vivo
How it was run: (§1)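 Male Albino Swiss CD-1 mice received compound in saline. Intravenous doses were 100, 200, 250, 275 and 300 mg/kg (1–4 mice per group). Oral doses were 100, 200, 400, 600 and 800 mg/kg (4 per group). Vehicle-only controls were included.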

Cavia porcellus [2] = species on record: Cavia porcellus; assay: Activation of SERCA2a activity in guinea pig heart sarcoplasmic reticulum microsomal fraction assessed as increase in SERCA2a-Ca2+ affinity by measuring Kd of calcium at 100 nM preincubated for 5 mins followed by addition of 32-P-ATP measured after 15 mins relative to control; format: subcellular; conditions: time 20.0 min
How it was run: (§2)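 Cardiac SR microsomes were prepared from healthy guinea pig hearts and contain SERCA2a plus PLN. Compounds were tested at 10 and 100 nM. KdCa and Vmax were derived by curve fitting. N = 4–11; one-way RM ANOVA with Tukey or paired t-test.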

Cavia porcellus [3] = species on record: Cavia porcellus; assay: Activation of SERCA1 activity in guinea pig skeletal muscle microsome from hind leg assessed as increase in SERCA1-Ca2+ affinity by measuring Kd of calcium at 30 to 1000 nM preincubated for 5 mins followed by addition of 32-P-ATP measured after 15 mins in presence of PLN (1-12) relative to control; format: microsomes; conditions: dose 30-1000 nM, time 20.0 min
Cavia porcellus [4] = species on record: Cavia porcellus; assay: Activation of SERCA1 activity in guinea pig skeletal muscle microsome from hind leg assessed as increase in SERCA1-Ca2+ affinity by measuring reversal of PLN (1-12)-induced shift in dissociation of calcium; format: microsomes; conditions: filed as activator, dose 30-1000 nM, DDE = dose-dependent effect
Cavia porcellus [5] = species on record: Cavia porcellus; assay: Activation of SERCA2a activity in guinea pig heart sarcoplasmic reticulum microsomal fraction assessed as increase in SERCA2a-Ca2+ affinity by measuring Kd of calcium at 10 to 100 nM preincubated for 5 mins followed by addition of 32-P-ATP measured after 15 mins; format: subcellular; conditions: filed as activator, dose 10-100 nM, time 20.0 min
How it was run: as §2, with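 “nM. ATPase was measured as 32P-ATP release at 37 °C, taking the cyclopiazonic acid (10 μM)-sensitive part, across Ca2+ 100–1500 nM.” for “nM.”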

Rattus norvegicus [6] = assay: Hemodynamic activity in STZ-induced diabetic cardiomyopathy Sprague-Dawley rat model assessed as transmitral doppler flow index by measuring increase in telediastolic TDI relaxation velocity at 0.2 mg/kg/min, iv for 15 to 30 mins measured after 10 mins of treatment by tissue doppler imaging method; format: functional, organism-based; conditions: time lower […], time upper 40.0 min
How it was run: (§3)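 Male Sprague Dawley rats (150–175 g) were made diabetic with STZ 50 mg/kg i.v. in citrate buffer; fasting glycaemia >290 mg/dL at 1 week qualified. They were studied 8 weeks after STZ under urethane 1.25 g/kg i.p. Transthoracic echo with pulsed Doppler and TDI was taken before, at 15 and 30 min during i.v. infusion at 0.2 mg/kg/min, and 10 min after stopping. N = 13; one-way RM ANOVA.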

[7] = Acute toxicity in Albino Swiss CD-1 mouse assessed as gasping at 100 to 800 mg/kg, po or 100 to 300 mg/kg, iv after 24 hrs; format: organism-based; conditions: in vivo, dose 100-800 mg/kg; how it was run: as §1
Rattus norvegicus [8] = assay: Hemodynamic activity in STZ-induced diabetic cardiomyopathy Sprague-Dawley rat model assessed as increased cardiac output at 0.2 mg/kg/min, iv for 15 to 30 mins measured after 10 mins of treatment by tissue doppler imaging method; format: functional, organism-based; conditions: time lower […], time upper 40.0 min; how it was run: as §3
Rattus norvegicus [9] = assay: Hemodynamic activity in STZ-induced diabetic cardiomyopathy Sprague-Dawley rat model assessed as effect on systolic TDI velocity at 0.2 mg/kg/min, iv for 15 to 30 mins measured after 10 mins of treatment by tissue doppler imaging method; format: functional, organism-based; conditions: time lower […], time upper 40.0 min; how it was run: as §3
[10] = Acute toxicity in Albino Swiss CD-1 mouse assessed as prostration at 100 to 800 mg/kg, po or 100 to 300 mg/kg, iv after 24 hrs; format: organism-based; conditions: in vivo, dose 100-800 mg/kg; how it was run: as §1
Rattus norvegicus [11] = assay: Hemodynamic activity in STZ-induced diabetic cardiomyopathy Sprague-Dawley rat model assessed as effect on heart rate at 0.2 mg/kg/min, iv for 15 to 30 mins measured after 10 mins of treatment by tissue doppler imaging method; format: functional, organism-based; conditions: time lower […], time upper 40.0 min; how it was run: as §3
Rattus norvegicus [12] = assay: Hemodynamic activity in STZ-induced diabetic cardiomyopathy Sprague-Dawley rat model assessed as effect on left ventricular end-systolic diameter at 0.2 mg/kg/min, iv for 15 to 30 mins measured after 10 mins of treatment by tissue doppler imaging method; format: functional, organism-based; conditions: time lower […], time upper 40.0 min; how it was run: as §3
[13] = Acute toxicity in Albino Swiss CD-1 mouse assessed as convulsions at 100 to 800 mg/kg, po or 100 to 300 mg/kg, iv after 24 hrs; format: organism-based; conditions: in vivo, dose 100-800 mg/kg; how it was run: as §1
Rattus norvegicus [14] = assay: Hemodynamic activity in STZ-induced diabetic cardiomyopathy Sprague-Dawley rat model assessed as effect on systolic index by measuring fractional shortening at 0.2 mg/kg/min, iv for 15 to 30 mins measured after 10 mins of treatment by tissue doppler imaging method; format: functional, organism-based; conditions: time lower […], time upper 40.0 min; how it was run: as §3
Rattus norvegicus [15] = assay: Hemodynamic activity in STZ-induced diabetic cardiomyopathy Sprague-Dawley rat model assessed as transmitral doppler flow index by measuring increase in protodiastolic TDI relaxation velocity at 0.2 mg/kg/min, iv for 15 to 30 mins measured after 10 mins of treatment by tissue doppler imaging method; format: functional, organism-based; conditions: time lower […], time upper 40.0 min; how it was run: as §3
Rattus norvegicus [16] = assay: Hemodynamic activity in STZ-induced diabetic cardiomyopathy Sprague-Dawley rat model assessed as transmitral doppler flow index by measuring shortening in DT wave at 0.2 mg/kg/min, iv for 15 to 30 mins measured after 10 mins of treatment by tissue doppler imaging method; format: functional, organism-based; conditions: time lower […], time upper 40.0 min; how it was run: as §3
[17] = Inhibition of NA+/K+ ATPase activity in STZ-induced diabetic rat left ventricular myocytes assessed as inhibition of NA+/K+ ATPase current at 20 to 100 uM for 30 min; format: toxicity, cell-based; conditions: ventricular myocyte, 0.5 h, dose 20-100 µM
Rattus norvegicus [18] = assay: Hemodynamic activity in STZ-induced diabetic cardiomyopathy Sprague-Dawley rat model assessed as transmitral doppler flow index by measuring increasing in E and A waves at 0.2 mg/kg/min, iv for 15 to 30 mins measured after 10 mins of treatment by tissue doppler imaging method; format: functional, organism-based; conditions: time lower […], time upper 40.0 min; how it was run: as §3
[19] = Acute toxicity in iv dosed Albino Swiss CD-1 mouse assessed as lethal dose after 24 hrs; format: organism-based; conditions: in vivo; how it was run: as §1
Na+/K+ ATPase alpha 1 = Na+/K+ ATPase alpha 1 (Canis lupus familiaris, UniProt P50997); assay: Inhibition of Beagle dog kidney NA+/K+ ATPase alpha 1 by measuring 32P-ATP hydrolysis at 0.0001 M preincubated for 10 mins followed by addition of 32P-ATP measured after 15 mins; format: toxicity; conditions: dog kidney Na+/K+ ATPase alpha 1, probe 32P-ATP, time 25 min
How it was run: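 Na+/K+ ATPase-α1 was purified from dog kidney (specific activity 14 μmol/min/mg protein). Compounds were tested from 10–9 to 10–4 M. Activity is the ouabain (1 mM)-sensitive part of total 32P-ATP release at 37 °C. N = 2.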

For `C[C@]12CCC(=NOCCN)C[C@@H]1C(=O)C[C@@H]1[C@@H]2CC[C@]2(C)C(=O)CC[C@@H]12` (mixture of isomers), the LD50 at 24 h [1] was 200 mg/kg.
For `C[C@]12CC[C@H](CC(=O)O)C[C@@H]1[C@@H](O)C[C@@H]1[C@@H]2CC[C@]2(C)C(=O)CC[C@@H]12`, the Activity (Cavia porcellus [2]) was -26%, the Activity (Cavia porcellus [3]) was 23% and the Activity (Cavia porcellus [4]) was “Dde”. For the same molecule, the Activity (Cavia porcellus [5]) was “Active”.
For `C[C@]12CC[C@H](CCCC(=O)O)C[C@@H]1[C@H](O)C[C@@H]1[C@@H]2CC[C@]2(C)C(=O)CC[C@@H]12`, the Activity (Cavia porcellus [5]) was “Active”.
For `CCOC(=O)CCCCC[C@H]1CC[C@@]2(C)[C@H](C1)[C@@H](O)C[C@@H]1[C@@H]2CC[C@]2(C)C(=O)CC[C@@H]12`, the Activity (Cavia porcellus [2]) was -26% and the Activity (Cavia porcellus [5]) was “Active”.
With `C[C@]12CC[C@H](CCCC(=O)O)C[C@@H]1[C@@H](O)C[C@@H]1[C@@H]2CC[C@]2(C)C(=O)CC[C@@H]12` the Activity (Rattus norvegicus [6]) was “Active”, the Activity [7] was “Non-Toxic” and the Activity (Rattus norvegicus [8]) was “Active”. The Activity (Rattus norvegicus [9]) was “Active”, the Activity [10] was “Non-Toxic” and the Activity (Rattus norvegicus [11]) was “Active”. The Activity (Rattus norvegicus [12]) was “Active”, the Activity (Cavia porcellus [3]) was 23% and the Activity [13] was “Non-Toxic”. For the same molecule, the Activity (Cavia porcellus [4]) was “Dde”, the Activity (Rattus norvegicus [14]) was “Active” and the Activity (Cavia porcellus [5]) was “Active”. For the same molecule, the Activity (Rattus norvegicus [15]) was “Active”, the Activity (Rattus norvegicus [16]) was “Active” and the “inhibition (INH)” value [17] was “Active”. The Activity (Rattus norvegicus [18]) was “Active”.
With `C[C@]12CC[C@H](CCCCCC(=O)O)C[C@@H]1[C@@H](O)C[C@@H]1[C@@H]2CC[C@]2(C)C(=O)CC[C@@H]12` the Activity (Cavia porcellus [2]) was -26% and the Activity (Cavia porcellus [5]) was “Active”.
In the case of `C[C@]12CC/C(=N\OCC(=O)O)C[C@@H]1[C@H](O)C[C@@H]1[C@@H]2CC[C@]2(C)C(=O)CC[C@@H]12`, the LD50 at 24 h [19] is reported as > 250 mg/kg.
For `CCOC(=O)CCC[C@H]1CC[C@@]2(C)[C@H](C1)[C@@H](O)C[C@@H]1[C@@H]2CC[C@]2(C)C(=O)CC[C@@H]12`, the Activity (Cavia porcellus [2]) was -26% and the Activity (Cavia porcellus [5]) was “Active”.
Molecule `C[C@]12CC[C@H](CC(=O)O)C[C@@H]1[C@H](O)C[C@@H]1[C@@H]2CC[C@]2(C)C(=O)CC[C@@H]12` has an inhibition at […], 100 µM (Na+/K+ ATPase alpha 1) of -55%.
For `C[C@]12CC/C(=C\CCC(=O)O)C[C@@H]1[C@@H](O)C[C@@H]1[C@@H]2CC[C@]2(C)C(=O)CC[C@@H]12`, the Activity (Cavia porcellus [2]) was -26% and the Activity (Cavia porcellus [5]) was “Active”.
`C[C@]12CC/C(=C\CCC(=O)O)C[C@@H]1[C@H](O)C[C@@H]1[C@@H]2CC[C@]2(C)C(=O)CC[C@@H]12` gave an inhibition at […], 100 µM (Na+/K+ ATPase alpha 1) of -62%.
In the case of `CCOC(=O)C[C@H]1CC[C@@]2(C)[C@H](C1)[C@@H](O)C[C@@H]1[C@@H]2CC[C@]2(C)C(=O)CC[C@@H]12`, the Activity (Cavia porcellus [5]) is reported as “Active”.
